Assay results gathered from unrelated publications.
Protocols differ between the studies behind these lines.
Matrix: plasma

With `CC(C)n1c(Nc2cccnc2)nc2cnc(Nc3ccc(N4CCN(C)CC4)cc3)nc21` the Cmax was 0.0457 µg/mL (male human; oral; 100 mg; single dose).
`Cl.[2H]C([2H])([2H])CC(=O)c1cnc(NC(=O)C2CC2)cc1Nc1cccc(-c2ncn(C([2H])([2H])[2H])n2)c1OC` has a Cmax of 0.132 µg/mL (human; oral; 20 mg; multiple doses, once daily, fasted).
`CN1CC[C@@H](c2c(O)cc(O)c3c(=O)cc(-c4ccc(C(F)(F)F)cc4Cl)oc23)[C@@H]1CO` has a Cmax of 0.245 µg/mL (human; oral; 150 mg; patients).
`COc1ccc([C@@H](O)c2cc(-c3ncnc4cc(N5CCOCC5)ccc34)c(F)cc2Cl)nn1` gave a Cmax of 0.854 µg/mL (human; oral; 200 mg; single dose, patients).
The Cmax of `N[C@@H]1c2cccnc2[C@H](OC(=O)N2CCC(n3c(=O)[nH]c4ncccc43)CC2)CC[C@H]1c1cccc(F)c1F` is reported as 0.923 µg/mL (human; oral; 75 mg; single dose).
With `NS(=O)(=O)OC[C@@H]1C[C@@H](n2ccc3c(N[C@H]4CCc5ccccc54)ncnc32)C[C@@H]1O` the Cmax was 0.127 µg/mL (human; intravenous; 15 mg/m²; patients).
`Cn1cc(Nc2nc(N)nc(-c3cccc(-n4ccc5cc(C6CC6)cc(F)c5c4=O)c3CO)n2)cn1` gave a Cmax of 0.0286 µg/mL (human; oral; 5 mg; single dose, fasted, suspension).
With `Cc1ccc(C(=O)Nc2ccc(CN3CCN(C)CC3)c(C(F)(F)F)c2)cc1C#Cc1cnc2[nH]ncc2c1` the Cmax was 0.00502 µg/mL (human; oral; 20 mg; single dose, fed, healthy volunteers).
`CC(=O)N[C@H]1CC[C@H](NC(=O)CN2CCN(c3nncc(-c4ccc(C)cc4)n3)CC2)CC1` gave a Cmax of 1.55 µg/mL (female human; oral; 100 mg; single dose, fasted).
`C[C@H](O)C(=O)C1=Nc2c(nc(N)[nH]c2=O)NC1` gave a Cmax of 0.00151 µg/mL (human; oral; 20 mg/kg; single dose, healthy volunteers).
For `CNC(=O)n1ccc2cc(Oc3ccnc(NC(=O)c4ccc(C5CCN(CCO)CC5)cc4)c3)c(OCCOC)cc21`, the Cmax was 0.00681 µg/mL (human; oral; 35 mg; single dose, fed, healthy volunteers).
